Shown is part of a subset that was picked to be rich in hits.
Lung fibro prol: blocks proliferation of human lung fibroblasts | LL 47 human lung fibroblast viability, ATP luminescence; hits give low values | viability, % at 10 µM | actives 1.1% (n = 85,000) | AID 719;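 active = viability at or below 50% in the single dose screen; inactive = viability above 50%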;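 also: compound exposure lasted 72 h before the ATP readout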
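material = human LL 47 lung fibroblast cells | dosing = compounds added from tenfold dosing solution, 0.1% DMSO final | timing = overnight cell rest, 72 h compound treatment at 37 °C | measured by = CellTiter-Glo luminescence measuring cellular ATP | evaluation = % viability versus median cells-only luminescence | control set = cell-only wells, no compound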
HUVEC prolif 384: blocks proliferation of human endothelial cells; actives 1.1% (n = 86,000); viability, % at 10 µM (by protocol); HUVEC proliferation, CellTiter-Glo luminescence, 72 h; hits give low values;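 active = viability at or below 30%; inactive = viability above 30%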
bCat KO growth: beta-catenin-lacking colon tumor cell growth suppression; HCT116 beta-catenin knockout viability, CellTiter-Glo, 60 h; hits give low values; viability, % at 10 µM; actives 1.5% (n = 140,000); AID 818;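 active = viability at or under a set limit, the compound median less 4 SD, cut at about 6% in these data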
H69AR growth 86K: blocks growth of human H69AR lung tumor cells | H69AR lung tumor viability, ATP luminescence, 72 h; hits give low values | viability, % at 10 µM | actives 6% (n = 85,000);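 active = viability at or below 40%; inactive = viability above 40%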;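 also: multidrug resistant small cell line overexpressing MRP-1 efflux transporter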
PTEN del growth: suppresses growth of cells with PTEN deletion. HCT116 PTEN-null viability, CellTiter-Glo, 60 h; hits give low values. viability, % at 10 µM. actives 1.2% (n = 140,000). AID 827;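 active = viability at or below a set limit, 4 SD under the median of all tested compounds, cut at about 3.7% in these data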;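 also: PTEN knockout HCT116 line with beta catenin targeted HCT116 as companion control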
Hits are given with their value; i = inactive; nt = no result given.

SMILES | Lung fibro prol | HUVEC prolif 384 | bCat KO growth | H69AR growth 86K | PTEN del growth
Cc1onc(-c2ccccc2)c1C(=O)N/N=C/c1cccc(O)c1 | nt | nt | i | nt | i
COC(=O)c1cc(=O)n(Cc2ccc3c(c2)OCO3)c(=Nc2ccc(F)cc2)s1 | i | i | i | 7.9 | i
CN(C)S(=O)(=O)c1ccc(Cl)c(NC(=O)c2ccncc2)c1 | nt | nt | i | nt | i
COc1cccc(CNC(=O)c2nnn(CC(=O)Nc3ccc(C)c(C)c3)c2N)c1 | i | i | i | i | i
CC(C)CNC(=O)/C=C/c1cccs1 | nt | nt | i | nt | i
CCN(CC)C(=O)Oc1cc(=O)n2c3c(cccc13)CCC2 | nt | nt | i | nt | i
CCOC(=O)c1ccccc1NC(=O)CSc1nc2c(c(=O)n(C)c(=O)n2C)n1C | nt | i | i | 32 | i
COc1cc2[nH]c3c(N4CCN(c5ccccn5)CC4)ncnc3c2cc1OC | i | i | i | 24 | 2.7
Cc1cccc(NC2=C(NC(=O)c3ccccc3)C(=O)c3ccccc3C2=O)c1 | nt | nt | 3.6 | nt | i
CC1(C)NC(=O)N(CC(=O)OCC(=O)Nc2cc(S(=O)(=O)N3CCCCC3)ccc2Cl)C1=O | nt | nt | i | nt | i
COc1ccc2[nH]c(C)c(CCN(Cc3cccs3)C(=S)Nc3ccc(F)cc3)c2c1 | i | i | i | 37.0 | i
CCCn1c(N2CCN(CC(=O)c3c(C)n(C)c4ccc(OC)cc34)CC2)nc2c1c(=O)[nH]c(=O)n2C | 40.6 | i | i | 33.4 | i
Cc1nn(CC(O)CN2c3ccccc3Sc3ccccc32)c(C)c1Br (centres undefined) | i | i | i | 27 | i
CC(=O)c1nnn(-c2nc(N)nc(N(c3ccccc3)c3ccccc3)n2)c1C | i | i | i | i | i
COC(/C=C/Nc1ccc(Br)cc1)=C(C#N)C#N | nt | nt | i | nt | i
CC(C)NC(=S)N/N=C1\CCCCC1C1CCCCC1 (centres undefined) | nt | nt | i | nt | i
O=C(CSc1nc2ccc(Cl)cc2[nH]1)NCc1ccco1 | i | i | i | i | i
CSc1ccc(C2C(C#N)=C(N)Oc3c2ccc(=O)c2c(C)oc(C)c32)cc1 (centres undefined) | i | i | i | 10.4 | i
COc1ccc2nc(NC(=O)c3ccoc3C)sc2c1 | i | i | i | 23 | i
Cc1c(C(=O)N2CCC(C)CC2)sc2ncnc(N(C)c3ccccc3)c12 | i | i | i | i | i
O=C(Cc1cccs1)Nc1ccc(Cl)cc1 | i | i | i | i | i
N#C/C(=C/c1ccc(-c2ccc(S(N)(=O)=O)cc2)o1)c1nc2ccccc2s1 | nt | nt | 1.5 | nt | 1.8
CCc1ccccc1NC(=O)CSc1nnc([C@@H]2CCCN2C(=O)OC(C)(C)C)o1 | i | i | i | 2.1 | i
COc1ccc(O[C@H]2C=C[C@@H](c3ccccc3)O[C@@H]2CO/N=C(\C)CCN2CCCCc3nc(C)c(C)cc32)cc1 | nt | nt | i | nt | i
Cc1cc2c(c(=O)n1Cc1cccnc1)C(c1cccs1)C(C#N)=C(N)O2 (centres undefined) | i | i | i | 31.6 | i
SMILES | Lung fibro prol | HUVEC prolif 384 | bCat KO growth | H69AR growth 86K | PTEN del growth
O=C(CSc1c2c(nc3cc(Cl)ccc13)CCCC2)NCc1ccco1 | i | i | i | 2.2 | i
O=C1C(Cc2cccc([N+](=O)[O-])c2)SC(=Nc2ccccc2)N1c1ccccc1 (centres undefined) | nt | nt | i | nt | i
Cc1ccc(C)c(Cn2c(=O)n(CCC(=O)NCc3ccco3)c(=O)c3ccccc32)c1 | i | i | i | i | i
CC(C)(C)NS(=O)(=O)c1ccc2nc(NC(=O)Cc3cccs3)sc2c1 | i | i | i | 28 | i
Cc1cccc(N2CCN(C(=O)Cc3cn(C)c4ccccc34)CC2)c1C | i | i | i | 18 | i
CCOC(=O)c1ccc(-c2ccc(C3Nc4ccccc4C(=O)N3O)o2)cc1 (centres undefined) | nt | nt | 5.4 | nt | i
Cc1cccc(C(=O)NCc2nnc3c4ccccc4c(-c4ccccc4)nn23)c1 | nt | nt | i | nt | i
C(=N\Nc1ncnc2sc3c(c12)CCC3)/c1ccncc1 | nt | nt | i | nt | 3.3
COCCNC(=O)c1cc2c(=O)n3cccc(C)c3nc2n1C | i | i | nt | 27 | nt
O=C1C(Cl)=C(N2CCOCC2)C(=O)N1c1ccccc1Cl | nt | i | i | 28 | i
O=C(Nc1ccc(Nc2ccccc2)cc1)C(Cl)(Cl)Cl | nt | nt | i | nt | i
COC(=O)C1=C(C)NC(C)=C(C(=O)OC)C1c1cc2ccc(C)cc2[nH]c1=O | i | i | i | 20 | i
CC(C)(C)c1ccc(Cn2cnc(-c3ccc([N+](=O)[O-])cc3)c2)cc1 | nt | nt | i | nt | i
N=c1c(-c2nc3ccccc3[nH]2)cc(C(=O)c2cccs2)nn1-c1ccc(Cl)cc1 | i | 24 | nt | 7.4 | nt

Screening results (PubChem)
